Test results: ChEMBL document CHEMBL1649552 (2009)
≈ marks a conversion by molar mass, not a printed value.

Experiments:
Format in all cases: functional
Enterococcus faecium [1] = test: Antibacterial activity against Enterococcus faecium assessed as intermediate isolates by CLSI M100-S17 method
Streptococcus pneumoniae [2] = test: Antibacterial activity against Streptococcus pneumoniae assessed as susceptible isolates by CLSI M100-S17 method
Summary of the method: (§1)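 CLSI broth microdilution on clinical isolates, using frozen in-house-prepared panels of test and comparator agents. MICs were read after 20 to 24 h incubation at 35°C in ambient air. Susceptible/intermediate categories were assigned by CLSI M100-S17 guidelines.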

Enterococcus faecium [3] = test: Antibacterial activity against Enterococcus faecium assessed as resistant isolates by CLSI M100-S17 method
Staphylococcus aureus [4] = test: Antibacterial activity against methicillin-resistant Staphylococcus aureus by CLSI M100-S17 method
Streptococcus pyogenes [5] = test: Antibacterial activity against Streptococcus pyogenes assessed as susceptible isolates by CLSI M100-S17 method; summary of the method: as §1
Streptococcus pneumoniae [6] = test: Antibacterial activity against Streptococcus pneumoniae by CLSI M100-S17 method
Enterococcus faecalis [7] = test: Antibacterial activity against Enterococcus faecalis assessed as susceptible isolates by CLSI M100-S17 method
Streptococcus agalactiae [8] = test: Antibacterial activity against Streptococcus agalactiae by CLSI M100-S17 method
Staphylococcus aureus [9] = test: Antibacterial activity against methicillin-susceptible Staphylococcus aureus by CLSI M100-S17 method
Enterococcus faecium [10] = test: Antibacterial activity against Enterococcus faecium by CLSI M100-S17 method
Staphylococcus aureus [11] = test: Antibacterial activity against methicillin-susceptible Staphylococcus aureus assessed as intermediate isolates by CLSI M100-S17 method
Enterococcus faecium [12] = test: Antibacterial activity against Enterococcus faecium assessed as susceptible isolates by CLSI M100-S17 method
[13] = system: Staphylococcus epidermidis; test: Antibacterial activity against methicillin-susceptible Staphylococcus epidermidis by CLSI M100-S17 method
Streptococcus agalactiae [14] = test: Antibacterial activity against Streptococcus agalactiae assessed as susceptible isolates by CLSI M100-S17 method; summary of the method: as §1
Enterococcus faecalis [15] = test: Antibacterial activity against Enterococcus faecalis assessed as intermediate isolates by CLSI M100-S17 method
Enterococcus faecalis [16] = test: Antibacterial activity against Enterococcus faecalis assessed as resistant isolates by CLSI M100-S17 method
Staphylococcus aureus [17] = test: Antibacterial activity against methicillin-susceptible Staphylococcus aureus assessed as susceptible isolates by CLSI M100-S17 method
Streptococcus pyogenes [18] = test: Antibacterial activity against Streptococcus pyogenes by CLSI M100-S17 method
[19] = system: Staphylococcus epidermidis; test: Antibacterial activity against methicillin-susceptible Staphylococcus epidermidis assessed as intermediate isolates by CLSI M100-S17 method
[20] = system: Staphylococcus epidermidis; test: Antibacterial activity against methicillin-resistant Staphylococcus epidermidis by CLSI M100-S17 method
Enterococcus faecalis [21] = test: Antibacterial activity against Enterococcus faecalis by CLSI M100-S17 method
[22] = system: Staphylococcus epidermidis; test: Antibacterial activity against methicillin-susceptible Staphylococcus epidermidis assessed as susceptible isolates by CLSI M100-S17 method

CC(=O)NC[C@H]1CN(c2ccc(N3CCOCC3)c(F)c2)C(=O)O1 [LINEZOLID]
Activity (Enterococcus faecium [1]): 8.6% | Activity (Streptococcus pneumoniae [2]): 100% | Activity (Enterococcus faecium [3]): 0% | MIC50 (Staphylococcus aureus [4]): 2 mg/L (≈ 5.93 µM) | MIC90 (Staphylococcus aureus [4]): 4 mg/L (≈ 11.9 µM) | Activity (Streptococcus pyogenes [5]): 100% | MIC50 (Streptococcus pneumoniae [6]): 0.5 mg/L (≈ 1.48 µM) | MIC90 (Streptococcus pneumoniae [6]): 1 mg/L (≈ 2.96 µM) | Activity (Enterococcus faecalis [7]): 98.7% | MIC50 (Streptococcus agalactiae [8]): 1 mg/L (≈ 2.96 µM) | MIC90 (Streptococcus agalactiae [8]): 1 mg/L (≈ 2.96 µM) | MIC50 (Staphylococcus aureus [9]): 2 mg/L (≈ 5.93 µM) | MIC90 (Staphylococcus aureus [9]): 2 mg/L (≈ 5.93 µM) | MIC50 (Enterococcus faecium [10]): 2 mg/L (≈ 5.93 µM) | MIC90 (Enterococcus faecium [10]): 2 mg/L (≈ 5.93 µM) | Activity (Staphylococcus aureus [11]): 0% | Activity (Enterococcus faecium [12]): 91.4% | MIC50 [13]: 0.5 mg/L (≈ 1.48 µM) | MIC90 [13]: 1 mg/L (≈ 2.96 µM) | Activity (Streptococcus agalactiae [14]): 100% | Activity (Enterococcus faecalis [15]): 1.3% | Activity (Enterococcus faecalis [16]): 0% | Activity (Staphylococcus aureus [17]): 100% | MIC50 (Streptococcus pyogenes [18]): 1 mg/L (≈ 2.96 µM) | MIC90 (Streptococcus pyogenes [18]): 1 mg/L (≈ 2.96 µM) | Activity [19]: 0% | MIC50 [20]: 1 mg/L (≈ 2.96 µM) | MIC90 [20]: 1 mg/L (≈ 2.96 µM) | MIC50 (Enterococcus faecalis [21]): 2 mg/L (≈ 5.93 µM) | MIC90 (Enterococcus faecalis [21]): 2 mg/L (≈ 5.93 µM) | Activity [22]: 100%
